Results on one compound are retold here after ChEMBL document CHEMBL1136923, “Highly potent, orally available anti-inflammatory broad-spectrum chemokine inhibitors” (J Med Chem, 2009).

One may read the inhibition as the drop in the measured response relative to a control, in per cent. The Cmax is the peak of the concentration-time curve.

For data set [1], the system named is THP-1. Description: Endogenous chemoattractant activity at human THP1 cells assessed as cell migration at 0.1 nM after 2 hrs by microtiter format trans-well migration assay. Format: functional.
The target in data set [2] is C-C chemokine receptor type 2 (Homo sapiens) (UniProt P41597). The data set can be described thus: Antagonist activity at CCR2 in human THP1 cells assessed as inhibition of CCL2-induced chemotaxis at 100 nM after 2 hrs by microtiter format trans-well migration assay. Format: functional, cell-based. To be noted: THP-1. The gist of the method:
(§1)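 Microtiter trans-well migration assay in Gey's balanced salt solution with 1 mg/mL endotoxin-free BSA, no fetal calf serum. Migration ran 2 h at 37 °C. Compounds dissolved in DMSO and added to both top and bottom compartments, final DMSO 1%.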

For data set [3], the system named is Mus musculus. Description: Antiinflammatory activity in mouse assessed as inhibition of LPS-induced TNFalpha upregulation at 0.000225 mg, sc measured 2 hrs after LPS challenge. Format: functional. In outline:
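Murine sublethal endotoxemia: LPS given intraperitoneally, serum TNF-α measured 2 h after LPS injection. Compound vehicle 0.6% DMSO plus 1% carboxymethylcellulose (final concentrations) in sterile water.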

Data set [4] has as its target C-X-C chemokine receptor type 4 (Homo sapiens) (UniProt P61073). Description: Antagonist activity at CXCR4 in human THP1 cells assessed as inhibition of CXCL12-induced chemotaxis at 100 nM after 2 hrs by microtiter format trans-well migration assay. Format: functional, cell-based. To be noted: THP-1. In outline: as §1
The subject of data set [5] is THP-1. Description: Endogenous chemoattractant activity at human THP1 cells assessed as cell migration at 0.001 nM after 2 hrs by microtiter format trans-well migration assay. Format: functional.
The target of data set [6] is C-C chemokine receptor type 2 (Homo sapiens) (UniProt P41597). The data set can be described thus: Antagonist activity at CCR2 in human THP1 cells assessed as inhibition of CCL2-induced chemotaxis at 1 nM after 2 hrs by microtiter format trans-well migration assay. Format: functional, cell-based. To be noted: THP-1. In outline:
as §1

Data set [7] shares this target. Description: Antagonist activity at CCR2 in human THP1 cells assessed as inhibition of CCL2-induced chemotaxis at 10 nM after 2 hrs by microtiter format trans-well migration assay. Format: functional, cell-based. To be noted: THP-1. The gist of the method: as §1
The test system of data set [8] is Mus musculus. The data set can be described thus: Antiinflammatory activity in mouse assessed as inhibition of LPS-induced TNFalpha upregulation at 0.0025 mg, po measured 2 hrs after LPS challenge. Format: functional. The gist of the method: (§2)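 Murine sublethal endotoxemia: LPS given intraperitoneally, with serum TNF-α measured 2 h after the LPS injection as the end point. Compound was given subcutaneously or orally. Vehicle was 0.6% DMSO and 1% carboxymethylcellulose (final concentrations) in sterile water. Effect is reported as % relative to control.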

The target of data set [9] is C-X-C chemokine receptor type 4 (Homo sapiens) (UniProt P61073). The data set can be described thus: Antagonist activity at CXCR4 in human THP1 cells assessed as inhibition of CXCL12-induced chemotaxis at 10 nM after 2 hrs by microtiter format trans-well migration assay. To be noted: THP-1. Format: functional, cell-based. In outline:
as §1

Data set [10] relates to Mus musculus. Description: Antiinflammatory activity in mouse assessed as inhibition of LPS-induced TNFalpha upregulation at 0.075 ug, sc measured 2 hrs after LPS challenge. Format: functional. In outline:
as §2

Data set [11] in a line: Antagonist activity at Interleukin-8 receptor in human PMNC assessed as inhibition of CXCL8-induced chemotaxis after 2 hrs by microtiter format trans-well migration assay. Format: functional. To be noted: read-out: ED50 (the source's name). In outline: as §1
The nature of data set [12]: Antagonist activity at Interleukin-8 receptor in human PMNC assessed as inhibition of CXCL8-induced chemotaxis at 1 nM after 2 hrs by microtiter format trans-well migration assay. Format: functional. In outline: as §1
The nature of data set [13]: Antagonist activity at Interleukin-8 receptor in human PMNC assessed as inhibition of CXCL8-induced chemotaxis at 10 nM after 2 hrs by microtiter format trans-well migration assay. Format: functional. The gist of the method:
as §1

A short description of data set [14]: Antagonist activity at Interleukin-8 receptor in human PMNC assessed as inhibition of CXCL8-induced chemotaxis at 1000 nM after 2 hrs by microtiter format trans-well migration assay. Format: functional. In outline: as §1
A short description of data set [15]: Antagonist activity at Interleukin-8 receptor in human PMNC assessed as inhibition of CXCL8-induced chemotaxis at 0.01 nM after 2 hrs by microtiter format trans-well migration assay. Format: functional. The gist of the method: as §1
Data set [16] can be described thus: Cmax in Sprague-Dawley rat at 3 mg/kg, po administered as single dose. Format: ADME, organism-based. Set-up: dose 3 mg/kg, route oral. To be noted: in vivo. The gist of the method:
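Male Sprague-Dawley rats, three per compound, receive a single oral dose by gavage in 1% carboxymethylcellulose in 0.9% saline, with food and water ad libitum. Plasma is sampled from 5 to 480 min and drug is quantified by positive-mode LC/MS/MS after acetonitrile/formic acid extraction. The lower limit of quantitation is about 2 ng/mL. Exposure is AUC(0→t) by the linear/log trapezoidal rule, and F is oral fractional bioavailability.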

The test system of data set [17] is Mus musculus. The data set can be described thus: Antiinflammatory activity in mouse assessed as inhibition of LPS-induced TNFalpha upregulation at 0.025 mg, sc measured 2 hrs after LPS challenge. Format: functional. In outline: as §2
Data set [18] deals with C-C chemokine receptor type 5 (Homo sapiens) (UniProt P51681). Description: Antagonist activity at CCR5 in human THP1 cells assessed as inhibition of CCL5-induced chemotaxis at 0.01 nM after 2 hrs by microtiter format trans-well migration assay. Format: functional, cell-based. To be noted: THP-1. In outline:
as §1

Data set [19] addresses C-C chemokine receptor type 2 (Homo sapiens) (UniProt P41597). Description: Antagonist activity at CCR2 in human THP1 cells assessed as inhibition of CCL2-induced chemotaxis after 2 hrs by microtiter format trans-well migration assay. To be noted: THP-1. Format: functional, cell-based. In outline:
as §1

Data set [20] has as its target T1, C-C chemokine receptor type 1 (Homo sapiens) (UniProt P32246).
T1 sequence (whole entry): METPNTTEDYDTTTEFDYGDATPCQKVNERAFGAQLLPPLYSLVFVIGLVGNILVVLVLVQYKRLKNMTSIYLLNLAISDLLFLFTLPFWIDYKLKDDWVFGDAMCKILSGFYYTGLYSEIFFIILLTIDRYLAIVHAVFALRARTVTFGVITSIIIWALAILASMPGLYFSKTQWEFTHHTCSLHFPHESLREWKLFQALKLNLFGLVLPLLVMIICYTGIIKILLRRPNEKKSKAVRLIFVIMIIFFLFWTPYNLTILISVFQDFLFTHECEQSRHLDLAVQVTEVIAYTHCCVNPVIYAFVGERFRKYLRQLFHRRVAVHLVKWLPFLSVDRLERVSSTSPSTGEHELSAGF
The data set can be described thus: Antagonist activity at CCR1 in human THP1 cells assessed as inhibition of CCL3-induced chemotaxis at 1000 nM after 2 hrs by microtiter format trans-well migration assay. Format: functional, cell-based. To be noted: THP-1. In outline:
as §1

Data set [21] deals with Mus musculus. Description: Antiinflammatory activity in sc dosed mouse assessed as inhibition of LPS-induced TNFalpha upregulation measured 2 hrs after LPS challenge relative to control. Format: functional. In outline:
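Murine sublethal LPS endotoxemia screen. LPS is injected intraperitoneally and serum TNF-α is measured 2 h later as the end point. Compound is given subcutaneously or orally in a vehicle of 0.6% DMSO plus 1% carboxymethylcellulose (final concentrations) in sterile water. Values are % relative to control.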

In data set [22] the test system is THP-1. The data set can be described thus: Toxicity in human THP1 cells assessed as change in cell size at 0.1 nM by forward scatter flow cytometry relative to control. Format: cell-based. To be noted: thp-1, 0.0001 µM.

Sequence of C-C chemokine receptor type 2 (Homo sapiens) (P41597 whole entry, looked up): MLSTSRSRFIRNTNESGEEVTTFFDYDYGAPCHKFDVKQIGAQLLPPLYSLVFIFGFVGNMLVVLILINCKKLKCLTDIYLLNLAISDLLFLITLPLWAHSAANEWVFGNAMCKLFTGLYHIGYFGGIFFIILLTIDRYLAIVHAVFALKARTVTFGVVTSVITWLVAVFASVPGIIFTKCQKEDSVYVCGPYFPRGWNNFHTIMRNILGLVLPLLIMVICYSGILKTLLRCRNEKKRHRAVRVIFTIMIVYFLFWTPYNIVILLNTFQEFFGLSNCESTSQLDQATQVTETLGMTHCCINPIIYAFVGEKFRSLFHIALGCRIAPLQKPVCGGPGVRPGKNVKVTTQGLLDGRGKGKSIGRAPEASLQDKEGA
Sequence of C-X-C chemokine receptor type 4 (Homo sapiens) (P61073 whole entry): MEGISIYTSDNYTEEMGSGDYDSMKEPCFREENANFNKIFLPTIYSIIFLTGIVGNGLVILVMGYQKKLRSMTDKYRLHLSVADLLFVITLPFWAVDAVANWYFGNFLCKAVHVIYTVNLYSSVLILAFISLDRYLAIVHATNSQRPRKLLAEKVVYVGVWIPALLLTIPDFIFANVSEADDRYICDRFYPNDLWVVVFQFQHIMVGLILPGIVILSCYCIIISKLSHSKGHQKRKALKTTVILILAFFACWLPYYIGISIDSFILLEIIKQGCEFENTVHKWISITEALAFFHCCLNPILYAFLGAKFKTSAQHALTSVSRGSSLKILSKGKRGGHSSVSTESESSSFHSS
Sequence of C-C chemokine receptor type 5 (Homo sapiens) (P51681 whole entry, looked up): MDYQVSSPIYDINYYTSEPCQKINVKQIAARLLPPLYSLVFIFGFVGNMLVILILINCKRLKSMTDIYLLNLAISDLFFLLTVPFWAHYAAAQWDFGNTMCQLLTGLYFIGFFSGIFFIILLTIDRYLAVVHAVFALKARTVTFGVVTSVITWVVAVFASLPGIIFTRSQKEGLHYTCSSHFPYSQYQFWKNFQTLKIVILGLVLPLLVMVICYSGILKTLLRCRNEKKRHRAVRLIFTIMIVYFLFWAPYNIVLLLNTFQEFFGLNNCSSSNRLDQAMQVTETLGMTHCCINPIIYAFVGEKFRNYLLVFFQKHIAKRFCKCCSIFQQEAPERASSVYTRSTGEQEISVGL

With `CCCCCCCCCCC(C)(C)C(=O)N[C@H]1CCCCNC1=O`, the values for the Activity with THP-1 [1] and with THP-1 [5] were 2556% and 4282%, respectively. For the same compound, the inhibition came to 93% in data set [2]; 111% in data set [4]; 81% in data set [6]; 96% in data set [7]; 107% in [9]; 8.5% in data set [18]. Further, in [20], the inhibition stood at 99.5%. For the same compound, the “inhibition (INH)” value in the data set on Mus musculus [3] came to 68%; in the data set on Mus musculus [8], 0%; in the data set on Mus musculus [10] it was 65%; in the data set on Mus musculus [17], 64%; in the data set with Mus musculus [21], 70%. Also, the EC50 in [11] was 0.3 nM. Also, the inhibition at 0.001 µM in data set [12] is 71%. Also, the inhibition at 0.01 µM in data set [13] was 121%. The inhibition at 1 µM in data set [14] was found to be 122%. Also, in data set [15], the inhibition at 10 pM was -12%. In addition, the Cmax in data set [16] turned out to be 60 ng/mL. Besides, the ED50 in data set [19] worked out at 0.09 nM. Besides, the “fold change (FC)” value in the data set on THP-1 [22] stood at 1.04.
